Test system: MS2 coat protein
Assay: apparent Kd, MS2 coat protein; higher = weaker binding; RNA-MaP array; FMN 200 µM where present
How it was run: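 Designs on Illumina sequencing-chip clusters, transcribed by stalled E. coli RNA polymerase, were exposed to SNAP-549-labelled MS2 coat protein in doubling steps from 0.7 or 1.5 nM up to 3 µM, without and then with constant ligand. The buffer held 100 mM Tris-HCl pH 7.5, 80 mM KCl, 4 mM MgCl2, BSA, DTT, yeast tRNA and Tween-20. Apparent Kd values are medians of filtered per-cluster binding-curve fits to green signal normalised to red-channel RNA signal and control-cluster median Fmax.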

[1] = designed as: OFF switch for flavin mononucleotide, no ligand
[2] = ligand present: flavin mononucleotide, designed as: OFF switch for flavin mononucleotide
[3] = designed as: ON switch for flavin mononucleotide, no ligand
[4] = ligand present: flavin mononucleotide, designed as: ON switch for flavin mononucleotide

AUCCGACAUGAGGAUCACCCAUGUCAGGAUAUGGACUGACACCGAAAGAGUGGAGGAACCAGAAGGGACUGGGC
apparent Kd [1]: 27.7 nM
apparent Kd [2]: 46.5 nM

CUAUGAAGAAUAGGAUAUUCGAUCAAGAGGAUAGAAGAAGGGUUACAUGAGGAUCACCCAUGUAUGCACAUGAGGAUCCCUUAG
apparent Kd [1]: 98.4 nM
apparent Kd [2]: 107 nM

GAUCCUUCUGUUAGGAUAUGCUUUGGGCUUCCGCAGCAGAAGGAACAUGAGGAUCACCCAUGUCAAAUAACAUC
apparent Kd [1]: 21.4 nM
apparent Kd [2]: 22.8 nM

UGUGUCCGUAGAGGAUAUCCGGGCGUUCGGCUAGGAGAAGGCUGCGACACAUGAGGAUCACCCAUGUAGGUUGUGUCUCUCUAC
apparent Kd [1]: 51.6 nM
apparent Kd [2]: 275 nM

AAGGACUGUAAAUAAGUAGAAAUACAUGAGGAUCACCCAUGUAAGGAUAUCGUCAGGAAUACUGACGAGAAGGUACAUCAGUCC
apparent Kd [1]: 14.5 nM
apparent Kd [2]: 18.6 nM

UGGUACUAGGGAGGAUAUGGGAAGAUACAUGAGGAUCACCCAUGUUUAAGAAUGCCGAGAGGUAACUAGAAGGCCCUAGUACCU
apparent Kd [3]: 455 nM
apparent Kd [4]: 15.1 nM

CAGCGCUGUCGAGAGGAUAUGCAGUGAUGGACAUGAGGAUCACCCAUGUUAGCGAUAGCAUUACGGUAGAAGGCUCUACAGCUGC
apparent Kd [3]: 18 nM
apparent Kd [4]: 15.1 nM

CUUUGAUGAGGAUAUCGAGGUUAGUACAUGAGGAUCACCCAUGUUAUCCAGGUGUCGGAUCGAGAAGGUAUUGGAC
apparent Kd [2]: 17.5 nM

UGAAUCAAUACAGGAUAUGGUGACGCACAUGAGGAUCACCCAUGUCCGCAGCGUGCUAAGCACGCCCAGAAGGGUAUUGAUCUG
apparent Kd [3]: 1010 nM
apparent Kd [4]: 81 nM

UACAUGAGGAUCACCCAUGUUUUGUCGUGUAUGGUAUUUAUCUAGGAUAUCGUGUUAUUUAACCACGAGAAGGAGAGUAUCAAU
apparent Kd [1]: 27.5 nM
apparent Kd [2]: 26.7 nM

AAAUAAAGUACCUUGAUAUCCUCACAUGAGGAUCACCCAUGUCAGGAUAUUUGUCCUAAAAGGACAGAGAAGGGACAAGGUAUA
apparent Kd [1]: 5.82 nM
apparent Kd [2]: 6.19 nM

GCGUAAUAGGUGUAGCUAGUCAUUCAAGAAGGGUGAAGAACAUGAGGAUCACCCAUGUGGUUUAUACAGGAUAUUGAUAUACGC
apparent Kd [3]: 363 nM
apparent Kd [4]: 90.4 nM

CAGGAGAACACAGGAUAUCCGUAAGACAUGAGGAUCACCCAUGUUUGUGGCCCGCCAGGGCUGACGGAGAAGGGUGACUCGCAC
apparent Kd [3]: 9.04 nM
apparent Kd [4]: 5.81 nM

UUAAUUAACAAGAAGGCUUACAUGAGGAUCACCCAUGUUGUACAUGGAUAAAGAGGAUAUUGCUAAUAAUUAUUUUUCUUAAUU
apparent Kd [1]: 92.1 nM
apparent Kd [2]: 57.5 nM

AAUGGCUGAGGAUAUACACUCACGUCUAAAAGGUUCAAAUGACAUGAGGAUCACCCAUGUAGAAGGCAGCCCGA
apparent Kd [2]: 50.2 nM

UCAUUAUAAAUCCAUCAUAACUACAUGAGGAUCACCCAUGUGCAGGAUAUCGAUAAUUUAACUAACGAGAAGGGCAUUUACAGA
apparent Kd [1]: 37.6 nM
apparent Kd [2]: 139 nM

CUAUAGAUAUGAGGAUAUGUAUAUCCAACAUGAGGAUCACCCAUGUUGAUGAUCACGUAUGUAAAGCAGAAGGCAUAUCUAUAG
apparent Kd [4]: 6.41 nM

AGGUAAACCACAGGAUAUGGCUAGUAUAACUAGCCAGAAGGGUGGUCGAAACCAUGUAAAUACAUGAGGAUCACCCAUGUGUCC
apparent Kd [3]: 400 nM
apparent Kd [4]: 131 nM

CGCUUCUUAGUCAGGAUAUUGUCUGCACAGGGUAGUAAGAAGGGACAUGAGGAUCACCCAUGUAUAACGGUACC
apparent Kd [1]: 51.8 nM
apparent Kd [2]: 49.1 nM

UUUAUUUAGGCAGGAUAUACAUGUAUAUAUAUUUCUUUAUAUCUUAUUACAUGAGGAUCACCCAUGUAGAAGGGCCUUAUUAUA
apparent Kd [1]: 17.3 nM
apparent Kd [2]: 23.6 nM

AAAAGACAUGAGGAUCACCCAUGUGAAAACGUAGGAGGAUAUGUCGUGAAAAAAGACUUGACAGAAGGCCUGUGUC
apparent Kd [3]: 97.7 nM
apparent Kd [4]: 30.8 nM

GGAGACCUCACAGGAUAUGCUGGACUUUGUCCAGCAGAAGGGUGAAAACAUGAGGAUCACCCAUGUAUGGUCUCCAAAUUUAAA
apparent Kd [3]: 200 nM
apparent Kd [4]: 13.2 nM

CUGCUGGAGCUUCGCUUUGGUCGUACAUGAGGAUCACCCAUGUAGGAUAUGGUAAAAUUCGCCUGCUAGAAGGAUAGAGUGGUC
apparent Kd [1]: 67.2 nM
apparent Kd [2]: 139 nM

UAAAUUAACAAGAAGGCUAACAUGAGGAUCACCCAUGUUGUACAUGGAUAUAGAGGAUAUUGAUAAUAAUUUUUUAUCAUAAUU
apparent Kd [1]: 17.6 nM
apparent Kd [2]: 16.5 nM

UGAAAUCAUGUAGGAUAUGCAUGGCGAAGCUACGCAGAAGGACAUGAGGAUCACCCAUGUGCUAGCUACCGGAUACGGUGGCAA
apparent Kd [1]: 99.1 nM
apparent Kd [2]: 230 nM

AAUAUGAGCUGGUAAAUAAAACCGACAUGAGGAUCACCCAUGUAGGAUAUCAGCACGAUAAGUGCUGAGAAGGACAUCCAGCUC
apparent Kd [1]: 14.4 nM
apparent Kd [2]: 16.7 nM

AAUAACAGAGGAUAUACUGUUUUAUGUGUUUGUUGUUUUAAACAUGAGGAUCACCCAUGUAGAAGGCUGAGUAA
apparent Kd [1]: 23.2 nM
apparent Kd [2]: 23.7 nM

GUAUAUCACUCAGGAUAUCUGUAAUUUAUUGAAACAUGAGGAUCACCCAUGUUCAUAAAUUUAUAGGAGAAGGGAGAGAUAUAC
apparent Kd [3]: 4.39 nM
apparent Kd [4]: 4.58 nM

CUGUGAUGGAUCCAGAAUUACAACAUGAGGAUCACCCAUGUGCAGGAUAUCGGGUUGAUAGGCGCCGAGAAGGGUAUAAUCACG
apparent Kd [1]: 110 nM
apparent Kd [2]: 105 nM

AAUCACAUGAGGAUCACCCAUGUGCCAGAAGGCACAAAUCUGCCUGGUGCGCCCGGGCUUCUCUGUGAGGAUAUGGAAAAGAAG
apparent Kd [3]: 309 nM
apparent Kd [4]: 76 nM

GGAUGAUUAAUAGGAUAUUAUUUGUAAUUUGGUUAAGAAGGAUUAAUGAUUUAAACGACCUGUUACAUGAGGAUCACCCAUGUU
apparent Kd [3]: 95.5 nM
apparent Kd [4]: 74.1 nM

ACCAGUGCAUGAGGAUAUCACAUCGGUAUCCUCCAGUGCGGCGUUCGACAUGAGGAUCACCCAUGUGAGAAGGCAUGAACUCGG
apparent Kd [1]: 15.6 nM
apparent Kd [2]: 18.6 nM

GUCAUUUAUGUAGGAUAUGCGAGGCGAGCCUGAGCAGAAGGACAUGAGGAUCACCCAUGUAUUGCGGUUUAUGUUCAGAUCGCU
apparent Kd [1]: 16.3 nM
apparent Kd [2]: 19 nM

GUAGCUAUCGGAGGAUAUUCAUACUGGAAACGGACAUGAGGAUCACCCAUGUGGCGAAAGCCUUGGGAGAAGGUCGAUAGCUAC
apparent Kd [3]: 177 nM
apparent Kd [4]: 10.1 nM

UAGGACUACGUAGGAUAUGUAGUAUAUUACUACAUGAGGAUCACCCAUGUAAGCAUGUUAUUAGGACAGAAGGACGUGGUAAAU
apparent Kd [3]: 43.6 nM
apparent Kd [4]: 13.7 nM

ACAUGAGGAUCACCCAUGUUAAACGAGGAUAUAUGACUGCACAUGAGGUUCACCCAUGUUCUACCGUAGAAGGUGUAAAUAAUU
apparent Kd [3]: 68.5 nM
apparent Kd [4]: 70.6 nM
